Measurements published in ChEMBL document CHEMBL4270599, “Synthesis of a 3'-C-ethynyl-β-d-ribofuranose purine nucleoside library: Discovery of C7-deazapurine analogs as potent antiproliferative nucleosides” (Eur J Med Chem, 2018).
pIC50: −log10 of the molar value.

Experiments:
[1] = system: ACHN; experiment: Growth inhibition of human ACHN cells assessed as cell growth at 10^-7 M incubated for 48 hrs by sulforhodamine B assay relative to control; type: functional; details: read-out: Activity
[2] = system: HCT-116; experiment: Cytotoxicity against human HCT116 cells after 48 hrs by SRB assay; type: functional; details: HCT-116, 48 h
[3] = system: SK-MEL-28; experiment: Growth inhibition of human SK-MEL-28 cells assessed as cell growth at 10^-8 M incubated for 48 hrs by sulforhodamine B assay relative to control; type: functional; details: SK-MEL-28, 48 h, read-out: Activity
[4] = system: NCI-H226; experiment: Growth inhibition of human NCI-H226 cells assessed as cell growth at 10^-7 M incubated for 48 hrs by sulforhodamine B assay relative to control; type: functional; details: NCI-H226, 48 h, read-out: Activity
[5] = system: SR; experiment: Cytotoxicity against human SR cells after 48 hrs by SRB assay; type: functional
[6] = system: EKVX; experiment: Growth inhibition of human EKVX cells assessed as cell growth at 10^-7 M incubated for 48 hrs by sulforhodamine B assay relative to control; type: functional; details: read-out: Activity
[7] = system: PC-3; experiment: Growth inhibition of human PC3 cells assessed as cell growth at 10^-7 M incubated for 48 hrs by sulforhodamine B assay relative to control; type: functional; details: PC-3, 48 h, read-out: Activity
[8] = system: LOX IMVI; experiment: Cytotoxicity against human LOXIMVI cells after 48 hrs by SRB assay; type: functional
[9] = system: PC-3; experiment: Growth inhibition of human PC3 cells assessed as cell growth at 10^-6 M incubated for 48 hrs by sulforhodamine B assay relative to control; type: functional; details: PC-3, 48 h, read-out: Activity
[10] = system: HOP-92; experiment: Growth inhibition of human HOP92 cells assessed as cell growth at 10^-8 M incubated for 48 hrs by sulforhodamine B assay relative to control; type: functional; details: HOP-92, 48 h, read-out: Activity
[11] = system: OVCAR-4; experiment: Growth inhibition of human OVCAR4 cells assessed as cell growth at 10^-8 M incubated for 48 hrs by sulforhodamine B assay relative to control; type: functional; details: OVCAR-4, 48 h, read-out: Activity
[12] = system: NCI-H226; experiment: Growth inhibition of human NCI-H226 cells assessed as cell growth at 10^-8 M incubated for 48 hrs by sulforhodamine B assay relative to control; type: functional; details: NCI-H226, 48 h, read-out: Activity
[13] = system: DU-145; experiment: Cytotoxicity against human DU145 cells after 48 hrs by SRB assay; type: functional; details: DU-145, 48 h
[14] = system: CCRF-CEM; experiment: Growth inhibition of human CCRF-CEM cells assessed as cell growth at 10^-7 M incubated for 48 hrs by sulforhodamine B assay relative to control; type: functional; details: read-out: Activity
[15] = system: BT-549; experiment: Growth inhibition of human BT549 cells assessed as cell growth at 10^-8 M incubated for 48 hrs by sulforhodamine B assay relative to control; type: functional; details: BT-549, 48 h, read-out: Activity
[16] = system: KM12; experiment: Growth inhibition of human KM12 cells assessed as cell growth at 10^-8 M incubated for 48 hrs by sulforhodamine B assay relative to control; type: functional; details: KM12, 48 h, read-out: Activity
[17] = system: MDA-MB-468; experiment: Growth inhibition of human MDA-MB-468 cells assessed as cell growth at 10^-8 M incubated for 48 hrs by sulforhodamine B assay relative to control; type: functional; details: MDA-MB-468, 48 h, read-out: Activity
[18] = system: L1210; experiment: Antiproliferative activity against mouse L1210 cells after 48 hrs by Coulter counter method; type: functional, cell-based; details: L1210, 48 h
Summary of the method: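 Cell count assay in 96-well microtiter plates; (5–7.5) × 10⁴ tumor cells per well plus test compound. Cells proliferated at 37 °C in humidified CO₂-controlled atmosphere, 48 h for murine leukemia L1210, 72 h for human lymphocytic CEM and cervix carcinoma HeLa. Counted by Coulter counter; IC₅₀ is the concentration that inhibits proliferation by 50%.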

[19] = system: K562; experiment: Growth inhibition of human K562 cells assessed as cell growth at 10^-8 M incubated for 48 hrs by sulforhodamine B assay relative to control; type: functional; details: K562, 48 h, read-out: Activity
[20] = system: MOLT-4; experiment: Growth inhibition of human MOLT4 cells assessed as cell growth at 10^-8 M incubated for 48 hrs by sulforhodamine B assay relative to control; type: functional; details: MOLT-4, 48 h, read-out: Activity
[21] = system: MDA-MB-231; experiment: Growth inhibition of human MDA-MB-231 cells assessed as cell growth at 10^-7 M incubated for 48 hrs by sulforhodamine B assay relative to control; type: functional; details: MDA-MB-231, 48 h, read-out: Activity
[22] = system: SF-268; experiment: Growth inhibition of human SF268 cells assessed as cell growth at 10^-8 M incubated for 48 hrs by sulforhodamine B assay relative to control; type: functional; details: SF-268, 48 h, read-out: Activity
[23] = system: NCI/ADR-RES; experiment: Cytotoxicity against human NCI-ADR-RES cells after 48 hrs by SRB assay; type: functional
[24] = system: NCI-H460; experiment: Growth inhibition of human NCI-H460 cells assessed as cell growth at 10^-7 M incubated for 48 hrs by sulforhodamine B assay relative to control; type: functional; details: NCI-H460, 48 h, read-out: Activity
[25] = system: HCT-116; experiment: Growth inhibition of human HCT116 cells assessed as cell growth at 10^-8 M incubated for 48 hrs by sulforhodamine B assay relative to control; type: functional; details: HCT-116, 48 h, read-out: Activity
[26] = system: EKVX; experiment: Growth inhibition of human EKVX cells assessed as cell growth at 10^-8 M incubated for 48 hrs by sulforhodamine B assay relative to control; type: functional; details: read-out: Activity
[27] = system: NCI/ADR-RES; experiment: Growth inhibition of human NCI/ADR-RES cells assessed as cell growth at 10^-8 M incubated for 48 hrs by sulforhodamine B assay relative to control; type: functional; details: read-out: Activity
[28] = read-out: pLC50 (the source's name) (converted)

Question: How did the growth at 0.1 µM [1] turn out when C#C[C@@]1(O)[C@@H](CO)O[C@@H](n2cc(Cl)c3c(N)ncnc32)[C@@H]1O was run?
Answer: 72%

Question: What about the GI50 ([2]; read-out: GI50) of the same compound?
Answer: 18.5 to 22.1 nM

Question: What about the TGI ([2]; read-out: TGI) of the same compound?
Answer: > 100 µM

Question: And the CC50 [2, 28]?
Answer: > 100 µM

Question: And the TGI ([2]; read-out: pTGI (converted))?
Answer: > 100 µM

Question: And the growth at 0.01 µM [3]?
Answer: 94%

Question: What about the growth at 0.1 µM [4] of the same compound?
Answer: 102 to 108%

Question: And the GI50 ([5]; read-out: GI50)?
Answer: 61.1 to 87.3 nM

Question: And the TGI ([5]; read-out: TGI)?
Answer: > 100 µM

Question: What about the CC50 [5, 28] of the same compound?
Answer: > 100 µM

Question: And the TGI ([5]; read-out: pTGI)?
Answer: > 100 µM

Question: And the growth at 0.1 µM [6]?
Answer: 78 to 79%

Question: What about the growth at 0.1 µM [7] of the same compound?
Answer: 62 to 70%

Question: What about the GI50 ([8]; read-out: GI50) of the same compound?
Answer: 36 to 81.4 nM

Question: What about the CC50 ([8]; read-out: LC50 (the source's name)) of the same compound?
Answer: 756 to 871 nM

Question: And the TGI ([8]; read-out: TGI)?
Answer: 226 to 284 nM

Question: What about the growth at 1 µM [9] of the same compound?
Answer: 9 to 11%

Question: What about the growth at 0.01 µM [10] of the same compound?
Answer: 90 to 97%

Question: What about the growth at 0.01 µM [11] of the same compound?
Answer: 89 to 90%

Question: What about the growth at 0.01 µM [12] of the same compound?
Answer: 99 to 108%

Question: What about the GI50 ([13]; read-out: GI50) of the same compound?
Answer: 109 to 159 nM

Question: What about the TGI ([13]; read-out: TGI) of the same compound?
Answer: 27 to 100 µM

Question: What about the CC50 [13, 28] of the same compound?
Answer: > 100 µM

Question: What about the growth at 0.1 µM [14] of the same compound?
Answer: 76 to 80%

Question: And the growth at 0.01 µM [15]?
Answer: 88 to 95%

Question: What about the growth at 0.01 µM [16] of the same compound?
Answer: 85 to 88%

Question: And the growth at 0.01 µM [17]?
Answer: 97 to 103%

Question: And the pIC50 [18]?
Answer: 7.85

Question: What about the growth at 0.01 µM [19] of the same compound?
Answer: 93 to 97%

Question: What about the growth at 0.01 µM [20] of the same compound?
Answer: 81 to 83%

Question: What about the growth at 0.1 µM [21] of the same compound?
Answer: 60 to 71%

Question: And the growth at 0.01 µM [22]?
Answer: 82 to 88%

Question: What about the GI50 ([23]; read-out: GI50) of the same compound?
Answer: 50.6 to 54.6 nM

Question: And the TGI ([23]; read-out: TGI)?
Answer: 777 nM

Question: What about the CC50 [23, 28] of the same compound?
Answer: > 100 µM

Question: What about the TGI ([23]; read-out: pTGI (converted)) of the same compound?
Answer: 776 nM

Question: What about the growth at 0.1 µM [24] of the same compound?
Answer: 13 to 27%

Question: What about the growth at 0.01 µM [25] of the same compound?
Answer: 67 to 73%

Question: What about the growth at 0.01 µM [26] of the same compound?
Answer: 83 to 89%

Question: And the growth at 0.01 µM [27]?
Answer: 77 to 82%
